Test results published in ChEMBL document CHEMBL2177013, “Synthesis and biological evaluation of tylophorine-derived dibenzoquinolines as orally active agents: exploration of the role of tylophorine e ring on biological activity” (J Med Chem, 2012).
In brackets after ≈: the same amount, converted by molar mass. Activity calls are given as the source filed them.

What was measured:
[1] = Oral bioavailability in Sprague-Dawley rat at 3 mg/kg by HPLC-MS method; type: ADME, organism-based; settings: in vivo
How it was run: (§1)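 Male rats (330−380 g, 9−10 weeks), jugular vein cannula implanted 1 day before, fasted. 3 mg/kg given iv or orally (n = 3) in DMA/PEG400 30/70 v/v. Blood (150 μL) drawn at 0, 2, 5 (iv only), 15, 30 min and 1, 2, 4, 6, 8, 12, 24 h; plasma analysed by HPLC-MS; noncompartmental analysis.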

[2] = Tmax in Sprague-Dawley rat at 3 mg/kg, po by HPLC-MS method; type: ADME, organism-based; parameters: dose 3 mg/kg, route oral; settings: in vivo; how it was run: as §1
[3] = Cmax in Sprague-Dawley rat at 3 mg/kg, po by HPLC-MS method; type: ADME, organism-based; parameters: dose 3 mg/kg, route oral; settings: in vivo; how it was run: as §1
[4] = Apparent elimination half life in Sprague-Dawley rat at 3 mg/kg, po by HPLC-MS method; type: ADME, organism-based; parameters: dose 3 mg/kg, route oral; settings: in vivo, read-out: betat1/2(app) (converted); how it was run: as §1
[5] = AUC (0 to infinity) in Sprague-Dawley rat at 3 mg/kg, iv by HPLC-MS method; type: ADME, organism-based; parameters: time infinity, dose 3 mg/kg, route intravenous; settings: plasma
How it was run: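 Male rats (330−380 g, 9−10 weeks old), jugular vein cannulated 1 day before dosing, fasted; 3 mg/kg iv or oral in DMA/PEG400 (30/70, v/v), n = 3. Blood (150 μL) drawn at 0, 2, 5 (iv only), 15, 30 min and 1, 2, 4, 6, 8, 12, 24 h, kept on ice; plasma analysed by HPLC-MS; noncompartmental analysis.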

[6] = Volume of distribution at steady state in Sprague-Dawley rat at 3 mg/kg, iv by HPLC-MS method; type: ADME, organism-based; parameters: dose 3 mg/kg, route intravenous; settings: in vivo, read-out: Vdss; how it was run: as §1
[7] = Apparent elimination half life in Sprague-Dawley rat at 3 mg/kg, iv by HPLC-MS method; type: ADME, organism-based; parameters: dose 3 mg/kg, route intravenous; settings: in vivo, read-out: betat1/2(app) (converted); how it was run: as §1
[8] = Solubility in DMSO; type: physicochemical
How it was run: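 Compound dissolved in DMSO with sonication; maximal volume before precipitation measured and used to calculate saturation solubility.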

Murine hepatitis virus = test: Antiviral activity against Murine hepatitis virus JHM infected in mouse DBT cells assessed as reduction in virus-induced cytopathic effect at 0.05 to 0.5 uM pre-treated 1 hr before virus infection and measured 24 hrs post infection by phase contrast microscopy; type: functional, organism-based
How it was run: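 DBT cells (2.8 × 10⁵/well) seeded the day before infection in DMEM with 2% FBS. Compound added 1 h before MHV-JHM at MOI 0.005 (virus grown in BNL CL.2 cells). Cytopathic effect viewed by phase contrast and N protein by immunofluorescence at 24 hpi.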

[9] = test system: Transmissible gastroenteritis virus; test: Antiviral activity against Transmissible gastroenteritis virus infected in ST cells assessed as reduction in caspase-3 activation pre-treated before virus infection measured 16 hrs post virus infection by Western blotting; type: functional, organism-based
How it was run: (§2)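 ST cells pretreated with compound, then infected with TGEV. Western blot for nucleocapsid (N) protein, caspase 3 (cleavage of procaspase 3) and GAPDH at 16 hpi. Representative of at least three independent experiments.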

[10] = test system: Transmissible gastroenteritis virus; test: Antiviral activity against Transmissible gastroenteritis virus infected in ST cells assessed as reduction in N-protein expression pre-treated before virus infection measured 16 hrs post virus infection by Western blotting; type: functional, organism-based; how it was run: as §2
RAW264.7 [11] = test: Reduction in LPS/INFgamma-induced COX2 protein expression in mouse RAW264.7 cells incubated for 20 hrs by Western blotting; type: functional, cell-based
How it was run: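 LPS/IFNγ-stimulated RAW264.7 cells treated with compound for 20 h. iNOS, COX-2 and GAPDH detected by Western blot; representative of at least three independent experiments.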

A549 [12] = test: Induction of c-Jun protein accumulation in human A549 cells incubated for 24 hrs by Western blotting; type: functional, cell-based
A549 [13] = test: Down regulation of cyclin A2 expression in human A549 cells incubated for 24 hrs by Western blotting; type: functional, cell-based
NCI-H460 = test: Induction of c-Jun protein accumulation in human NCI-H460 cells incubated for 24 hrs by Western blotting; type: functional, cell-based
MCF7 [14] = test: Down regulation of cyclin A2 expression in human MCF7 cells incubated for 24 hrs by Western blotting; type: functional, cell-based
[15] = Cytotoxicity against mouse RAW264.7 cells; type: cell-based
How it was run: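 RAW264.7 cells stimulated with LPS/IFNγ and compound-treated in parallel with the NO assay; CC50 taken as concentration giving 50% inhibition of cell growth. Mean of at least three experiments, each in duplicate.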

RAW264.7 [16] = test: Antiinflammatory activity in mouse RAW264.7 cells assessed as inhibition of LPS-induced nitric oxide production incubated for 18 hrs by nitrate/nitrite assay; type: functional, cell-based; settings: RAW264.7, 18 h
How it was run: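 RAW264.7 seeded 65000 cells/well, cultured 24 h, then medium replaced with complete medium containing IFNγ (20 ng/mL)/LPS (5 μg/mL) plus compound at various concentrations for 18 h; nitric oxide measured by Nitrate/Nitrite kit. EC50 as mean of at least three experiments, each in duplicate.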

[17] = Growth inhibition of human HONE1 cells; type: functional
How it was run: (§3)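 Cells seeded per well: NUGC-3 4500, HONE-1 6000, MCF-7 6500, NCI-H460 2500, HepG2 10000, A549 5000; A549 grown in RPMI 1640 with 2 g/L NaHCO₃, 2 mM L-glutamine and 10% FBS. GI₅₀ = concentration giving 50% growth inhibition, mean of at least three experiments each in duplicate. Paclitaxel served as positive control.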

NUGC-3 = test: Growth inhibition of human NUGC3 cells; type: functional; how it was run: as §3
MCF7 [18] = test: Growth inhibition of human MCF7 cells; type: functional; how it was run: as §3
A549 [19] = test: Growth inhibition of human A549 cells; type: functional; how it was run: as §3
HepG2 = test: Growth inhibition of human HepG2 cells; type: functional; how it was run: as §3
Mus musculus [20] = test: Toxicity in Nu-Foxn1'nu mouse assessed as effect on motor coordination at 10 mg/kg, po administered once daily on day 1 to 10, day 15 to 19 and day 22 to 26 measured during day 58 to 61 post dose by rotarod test; type: organism-based; parameters: dose 10 mg/kg, route oral; settings: in vivo
How it was run: (§4)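 Male nude mice already used in the A549 xenograft study (oral dosing, vehicle 25% DMA + 75% PEG400). Groups: vehicle (n = 8), 5 mg/kg (n = 7), 10 mg/kg (n = 8), plus untreated nontumor mice (n = 5). Rota-rod training on day 58, testing on days 59–61, rod accelerating 2 to 30 rpm over 300 s. Read-out was latency to fall, 300 s cutoff.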

Mus musculus [21] = test: Toxicity in Nu-Foxn1'nu mouse assessed as effect on motor coordination at 5 mg/kg, po administered once daily on day 1 to 10, day 15 to 19 and day 22 to 26 measured during day 58 to 61 post dose by rotarod test; type: organism-based; parameters: dose 5 mg/kg, route oral; settings: in vivo; how it was run: as §4
Rattus norvegicus [22] = test: Antiinflammatory activity against Sprague-Dawley rat assessed as reduction in carrageenan-induced hind paw edema at 5 mg/kg, ip; type: functional; parameters: scale not given: the % may be the effect or the level left; settings: route intraperitoneal
How it was run: (§5)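 Female Sprague−Dawley rats (193−214 g, 8−9 weeks, n = 5) dosed ip 1 h before subplantar injection of 100 μL 1% carrageenan in saline into the left hind paw. Vehicle group received DMSO (100 μL); indomethacin served as positive control. Inhibition of 30% or more counted as significant.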

Rattus norvegicus [23] = test: Antiinflammatory activity against Sprague-Dawley rat assessed as reduction in carrageenan-induced hind paw edema at 3 mg/kg, ip; type: functional; parameters: scale not given: the % may be the effect or the level left; settings: route intraperitoneal; how it was run: as §5

CCN1Cc2c(c3ccc(OC)cc3c3cc(OC)c(OC)cc23)C(O)C1 (configuration not stated)
bioavailability [1]: 63.5% | Tmax [2]: 18 min | Cmax [3]: 72.4 ng/mL | half-life [4]: 708 min | AUC(0-inf) [5]: 999 ng·h/mL | Vd [6]: 2.7 L/kg | half-life [7]: 48 min | solubility [8]: 60.5 mM (≈ 22.2 mg/mL) | Activity (Murine hepatitis virus): Active | Activity [9]: Active | Activity [10]: Active | Activity (RAW264.7 [11]): Active | Activity (A549 [12]): Active | Activity (A549 [13]): Active | Activity (NCI-H460): Active | Activity (MCF7 [14]): Active | CC50 [15]: 240 nM | EC50 (RAW264.7 [16]): 70 nM | GI50 [17]: 60 nM | GI50 (NUGC-3): 30 nM | GI50 (MCF7 [18]): 40 nM | GI50 (A549 [19]): 20 nM | GI50 (HepG2): 40 nM | Activity (Mus musculus [20]): Non-toxic | Activity (Mus musculus [21]): Non-toxic | Activity (Rattus norvegicus [22]): >60% | Activity (Rattus norvegicus [23]): >60%
